From ChEMBL document CHEMBL1130283, “Synthesis and structure-activity relationships of nonaromatic taxoids: effects of alkyl and alkenyl ester groups on cytotoxicity” (J Med Chem, 1997)

Legend:
Type in all cases: functional, cell-based
[1] = tested on: HT-29; experiment: Inhibition of the growth against human Colon Carcinoma (HT-29) cell line after 72 hr exposure; details: HT-29, 72 h
Outline: (§1)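 SRB assay. Cells were seeded at 400/well, allowed to attach overnight, and grown in RPMI-1640 with 5% FBS and 5% Nu serum. Compounds were dissolved in DMSO, diluted in medium and applied to triplicate wells for 72 h. Cells were fixed with cold 50% TCA (1 h, 4 °C), stained with 0.4% SRB for 5 min, rinsed with 0.1% acetic acid and solubilized in 10 mM Tris pH 10.5. OD was read at 570 nm. IC50 came from a weighted sigmoid-Emax nonlinear fit.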

[2] = tested on: A549; experiment: Inhibition of the growth against human non-small-lung carcinoma (A549) cell line after 72 hr exposure; details: A549, 72 h
[3] = tested on: MCF7R; experiment: Inhibition of the growth against human mammary carcinoma 180 fold resistant to doxorubicin (MCF-7-R) cell line after 72 hr exposure
[4] = tested on: A121; experiment: Inhibition of the growth against human Ovarian Carcinoma (A121) cell line after 72 hr exposure; details: A121, 72 h; outline: as §1
[5] = tested on: MCF7; experiment: Inhibition of the growth against human mammary carcinoma (MCF-7) cell line after 72 hr exposure; details: MCF7, 72 h; outline: as §1

Q: Which IC50 [1] does the source give for `CC(=O)OC1C(=O)C2(C)C(O)CC3OCC3(OC(C)=O)C2C(OC(=O)C=C(C)C)C2(O)CC(OC(=O)C(O)C(CC(C)C)NC(=O)OC(C)(C)C)C(C)=C1C2(C)C` (stereo not given) here?
A: The IC50 was 89 nM.

Q: And the IC50 [2]?
A: The IC50 was 30 nM.

Q: And the IC50 [3]?
A: Its IC50 is over 1000 nM.

Q: And the IC50 [4]?
A: Its IC50 is 54 nM.

Q: And the IC50 [5]?
A: Its IC50 is 84 nM.

Q: What does the source list for `CC(=O)OC1C(=O)C2(C)C(O)CC3OCC3(OC(C)=O)C2C(OC(=O)C2CCCCC2)C2(O)CC(OC(=O)C(O)C(C=C(C)C)NC(=O)OC(C)(C)C)C(C)=C1C2(C)C` (stereo not given)?
A: IC50 [1]: 1.7 nM; IC50 [2]: 1.3 nM; IC50 [3]: 26 nM; IC50 [4]: 1.5 nM; IC50 [5]: 0.5 nM

Q: With `CC(=O)OC1C(=O)C2(C)C(O)CC3OCC3(OC(C)=O)C2C(OC(=O)CC(C)C)C2(O)CC(OC(=O)C(O)C(CC(C)C)NC(=O)OC(C)(C)C)C(C)=C1C2(C)C` (stereo not given) as the compound, how does the IC50 [1] read?
A: Its IC50 is 52 nM.

Q: And the IC50 [2]?
A: Its IC50 is 47 nM.

Q: And the IC50 [3]?
A: Its IC50 is 1080 nM.

Q: And the IC50 [4]?
A: The IC50 was 55 nM.

Q: What about the IC50 [5] of the same compound?
A: The IC50 was 43 nM.

Q: Which IC50 [1] does the source give for `CC(=O)OC1C(=O)C2(C)C(O)CC3OCC3(OC(C)=O)C2C(OC(=O)C=C(C)C)C2(O)CC(OC(=O)C(O)C(NC(=O)OC(C)(C)C)c3ccccc3)C(C)=C1C2(C)C` (stereo not given) here?
A: Its IC50 is 3.5 nM.

Q: And the IC50 [2]?
A: Its IC50 is 2.9 nM.

Q: And the IC50 [3]?
A: The IC50 was 140 nM.

Q: What about the IC50 [4] of the same compound?
A: The IC50 was 2.7 nM.

Q: And the IC50 [5]?
A: Its IC50 is 1.1 nM.

Q: Which results are given for `C/C=C/C(NC(=O)OC(C)(C)C)C(O)C(=O)OC1CC2(O)C(OC(=O)C3CCCCC3)C3C4(OC(C)=O)COC4CC(O)C3(C)C(=O)C(OC(C)=O)C(=C1C)C2(C)C` (stereo not given)?
A: IC50 [1]: 8.5 nM; IC50 [2]: 12 nM; IC50 [3]: 446 nM; IC50 [4]: 6.6 nM; IC50 [5]: 3.2 nM

Q: `CC(=O)OC1C(=O)C2(C)C(O)CC3OCC3(OC(C)=O)C2C(OC(=O)C2CCCCC2)C2(O)CC(OC(=O)C(O)C(CC(C)C)NC(=O)OC(C)(C)C)C(C)=C1C2(C)C` (stereo not given) was tested. Which IC50 [1] did it give?
A: Its IC50 is 5.6 nM.

Q: What about the IC50 [2] of the same compound?
A: The IC50 was 7.7 nM.

Q: And the IC50 [3]?
A: The IC50 was 57 nM.

Q: And the IC50 [4]?
A: The IC50 was 3.2 nM.

Q: And the IC50 [5]?
A: The IC50 was 1.8 nM.

Q: Which results are given for `CC(=O)O[C@H]1C(=O)[C@@]2(C)[C@H]([C@H](OC(=O)c3ccccc3)[C@]3(O)C[C@H](OC(=O)[C@H](O)[C@H](C=C(C)C)NC(=O)OC(C)(C)C)C(C)=C1C3(C)C)[C@]1(OC(C)=O)CO[C@@H]1C[C@@H]2O`?
A: IC50 [1]: 0.6 nM; IC50 [2]: 0.3 nM; IC50 [3]: 12 nM; IC50 [4]: 0.5 nM; IC50 [5]: 0.6 nM

Q: What does the source list for `CC(=O)OC1C(=O)C2(C)C(O)CC3OCC3(OC(C)=O)C2C(OC(=O)CC(C)C)C2(O)CC(OC(=O)C(O)C(C=C(C)C)NC(=O)OC(C)(C)C)C(C)=C1C2(C)C` (stereo not given)?
A: IC50 [1]: 16 nM; IC50 [2]: 14 nM; IC50 [3]: 589 nM; IC50 [4]: 17 nM; IC50 [5]: 11 nM

Q: How did the IC50 [1] turn out when `CC(=O)OC1C(=O)C2(C)C(O)CC3OCC3(OC(C)=O)C2C(OC(=O)C2CCCCC2)C2(O)CC(OC(=O)C(O)C(NC(=O)OC(C)(C)C)c3ccccc3)C(C)=C1C2(C)C` (stereo not given) was run?
A: The IC50 was 5.6 nM.

Q: And the IC50 [2]?
A: The IC50 was 5.7 nM.

Q: What about the IC50 [3] of the same compound?
A: Its IC50 is 412 nM.

Q: What about the IC50 [4] of the same compound?
A: The IC50 was 4.8 nM.

Q: And the IC50 [5]?
A: Its IC50 is 1.8 nM.

Q: `CC(=O)OC1C(=O)C2(C)C(O)CC3OCC3(OC(C)=O)C2C(OC(=O)C=C(C)C)C2(O)CC(OC(=O)C(O)C(C=C(C)C)NC(=O)OC(C)(C)C)C(C)=C1C2(C)C` (stereo not given) was tested. Which IC50 [1] did it give?
A: The IC50 was 1.4 nM.

Q: What about the IC50 [2] of the same compound?
A: Its IC50 is 0.9 nM.

Q: And the IC50 [3]?
A: Its IC50 is 38 nM.

Q: And the IC50 [4]?
A: Its IC50 is 0.9 nM.

Q: What about the IC50 [5] of the same compound?
A: The IC50 was 0.5 nM.

Q: How did the IC50 [1] turn out when `CC(=O)OC1C(=O)C2(C)C(O)CC3OCC3(OC(C)=O)C2C(OC(=O)C2CCCCC2)C2(O)CC(OC(=O)C(O)C(NC(=O)OC(C)(C)C)C3CCCCC3)C(C)=C1C2(C)C` (stereo not given) was run?
A: Its IC50 is 59 nM.

Q: And the IC50 [2]?
A: Its IC50 is 49 nM.

Q: What about the IC50 [3] of the same compound?
A: Its IC50 is 591 nM.

Q: And the IC50 [4]?
A: Its IC50 is 43 nM.

Q: What about the IC50 [5] of the same compound?
A: Its IC50 is 10 nM.
